The values below come from ChEMBL document CHEMBL4765317, “Novel bacterial topoisomerase inhibitors derived from isomannide” (Eur J Med Chem, 2020).

Assay [1] relates to Staphylococcus aureus. Description: Antibacterial activity against Staphylococcus aureus ATCC 29213 assessed as reduction in bacterial growth by CLSI based broth microdilution method. In kind it is functional. On the technique in general: Dilution methods test growth across graded concentrations, often in twofold steps.
The subject of assay [2] is Staphylococcus aureus. Description: Antibacterial activity against Staphylococcus aureus USA300 assessed as reduction in bacterial growth by CLSI based broth microdilution method. In kind it is functional.
Assay [3] has as its system Staphylococcus aureus. Description: Antibacterial activity against cystic fibrosis patient isolate Staphylococcus aureus assessed as reduction in bacterial growth by CLSI based broth microdilution method. Format: functional.
In assay [4] the test system is Staphylococcus aureus. Description: Antibacterial activity against methicillin-resistant Staphylococcus aureus DRL-3161 assessed as reduction in bacterial growth by CLSI based broth microdilution method. In kind it is functional.
Assay [5] concerns Streptococcus pyogenes. Description: Antibacterial activity against Streptococcus pyogenes LSI-1235 assessed as reduction in bacterial growth by CLSI based broth microdilution method. Format: functional.
Assay [6] deals with Streptococcus pneumoniae. Description: Antibacterial activity against penicillin-susceptible Streptococcus pneumoniae LSI-4234 assessed as reduction in bacterial growth by CLSI based broth microdilution method. In kind it is functional.
In assay [7] the test system is Streptococcus pneumoniae. Description: Antibacterial activity against penicillin-resistant Streptococcus pneumoniae LSI-4246 assessed as reduction in bacterial growth by CLSI based broth microdilution method. In kind it is functional.
For assay [8], the system named is Enterococcus faecium. Description: Antibacterial activity against Vancomycin-susceptible Enterococcus faecium DRL-4193 assessed as reduction in bacterial growth by CLSI based broth microdilution method. Format: functional.
Assay [9] deals with Enterococcus faecium. The experiment in a line: Antibacterial activity against Vancomycin-resistant Enterococcus faecium LSI-3340 assessed as reduction in bacterial growth by CLSI based broth microdilution method. Format: functional.
Assay [10] has as its system Enterococcus faecalis. The experiment in a line: Antibacterial activity against Enterococcus faecalis ATCC 29212 assessed as reduction in bacterial growth by CLSI based broth microdilution method. Format: functional.
A short description of assay [11]: Inhibition of Staphylococcus aureus topoisomerase IV using kDNA as substrate incubated for 30 mins by gel electrophoresis analysis.
Assay [12] deals with Staphylococcus aureus. Description: Selectivity index, ratio of IC50 for inhibition of Staphylococcus aureus topoisomerase IV to IC50 for inhibition of Staphylococcus aureus DNA gyrase. Summed up: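 Ratio of S. aureus TopoIV IC50 to S. aureus DNA gyrase IC50, both from gel-based assays. TopoIV read-out was inhibition of decatenation; gyrase read-out was inhibition of supercoiling.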

Assay [13] concerns Staphylococcus aureus. Description: Antibacterial activity against Staphylococcus aureus 3527 assessed as reduction in bacterial growth by CLSI based broth microdilution method. Format: functional. Summed up: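 Host is a multidrug-resistant MRSA clinical isolate (formerly 1095), the parent of an isogenic D83N gyrase mutant. MIC was read by CLSI broth microdilution and reported in µg/mL.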

For assay [14], the system named is Staphylococcus aureus. Description: Antibacterial activity against Staphylococcus aureus harboring DNA gyrase D83N mutant assessed as reduction in bacterial growth by CLSI based broth microdilution method. Format: functional. The method, boiled down: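 MIC against an isogenic NBTI-resistant daughter strain carrying a D83N substitution in DNA gyrase, originally selected under NBTI pressure from multidrug-resistant MRSA isolate 3527. CLSI broth microdilution was used, with values in µg/mL.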

Assay [15] has as its system Staphylococcus aureus. The experiment in a line: Selectivity index, fold shift in MIC between parent and mutant. Format: functional. Summed up: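 MICs by CLSI broth microdilution in µg/mL against multidrug-resistant MRSA isolate 3527 (formerly 1095) and its isogenic NBTI-resistant daughter strain carrying a gyrase D83N substitution. Value is the fold shift in MIC between parent and mutant.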

For assay [16], the target named is Voltage-gated inwardly rectifying potassium channel KCNH2 (Homo sapiens, UniProt Q12809). Description: Inhibition of human ERG.
Voltage-gated inwardly rectifying potassium channel KCNH2, sequence (Q12809 whole entry): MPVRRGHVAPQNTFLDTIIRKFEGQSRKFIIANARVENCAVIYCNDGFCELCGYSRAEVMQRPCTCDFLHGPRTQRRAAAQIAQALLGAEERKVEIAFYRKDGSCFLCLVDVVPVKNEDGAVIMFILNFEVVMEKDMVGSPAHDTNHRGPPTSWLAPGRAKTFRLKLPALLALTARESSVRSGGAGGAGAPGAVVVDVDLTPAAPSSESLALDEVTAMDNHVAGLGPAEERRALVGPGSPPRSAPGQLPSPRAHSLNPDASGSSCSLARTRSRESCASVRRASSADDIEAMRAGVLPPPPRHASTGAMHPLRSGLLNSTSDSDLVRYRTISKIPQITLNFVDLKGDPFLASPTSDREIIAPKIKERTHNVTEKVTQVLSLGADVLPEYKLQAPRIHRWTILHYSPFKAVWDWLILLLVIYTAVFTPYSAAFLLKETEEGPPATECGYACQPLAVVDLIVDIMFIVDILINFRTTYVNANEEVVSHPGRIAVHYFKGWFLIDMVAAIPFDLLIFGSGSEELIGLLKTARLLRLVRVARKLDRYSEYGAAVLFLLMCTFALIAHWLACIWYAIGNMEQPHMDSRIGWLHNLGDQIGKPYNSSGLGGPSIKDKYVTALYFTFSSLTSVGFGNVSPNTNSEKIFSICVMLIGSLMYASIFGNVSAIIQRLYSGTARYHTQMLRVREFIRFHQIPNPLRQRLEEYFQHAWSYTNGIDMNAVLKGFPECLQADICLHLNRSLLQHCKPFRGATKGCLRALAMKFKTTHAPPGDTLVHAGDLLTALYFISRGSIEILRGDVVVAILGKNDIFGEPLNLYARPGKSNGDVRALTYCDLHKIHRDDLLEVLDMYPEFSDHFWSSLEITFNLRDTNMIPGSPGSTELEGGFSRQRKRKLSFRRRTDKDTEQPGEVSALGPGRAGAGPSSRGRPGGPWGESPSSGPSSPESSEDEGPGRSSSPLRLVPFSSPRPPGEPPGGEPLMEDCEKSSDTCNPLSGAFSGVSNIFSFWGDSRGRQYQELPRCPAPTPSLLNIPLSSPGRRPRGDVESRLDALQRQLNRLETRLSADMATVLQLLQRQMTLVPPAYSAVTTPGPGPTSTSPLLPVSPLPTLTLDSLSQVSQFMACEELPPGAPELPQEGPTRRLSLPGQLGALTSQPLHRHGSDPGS
Assay [17] can be described thus: Inhibition of Staphylococcus aureus DNA gyrase using relaxed pBR322 DNA as substrate incubated for 30 mins by agarose gel electrophoresis method.

In brackets after ≈: the same amount, converted by molar mass.

As for `COc1ccc2ncc(F)c(CC[C@H]3OC[C@H](NCc4ccc5c(c4)OCCO5)CO3)c2n1`, the MIC in [1] was under 0.25 µg/mL; in assay [2] it was 0.125 µg/mL (≈ 0.274 µM); in [3], 0.25 µg/mL (≈ 0.549 µM); in assay [4], at most 0.06 µg/mL; in assay [5] it was at most 0.06 µg/mL; in [6], 0.25 µg/mL (≈ 0.549 µM). For the same compound, the MIC in assay [7] is at most 0.06 µg/mL; in [8] it was 0.12 µg/mL (≈ 0.263 µM); in [9] it was 0.12 µg/mL (≈ 0.263 µM); in assay [10], 0.5 µg/mL (≈ 1.1 µM); in [13], at most 0.25 µg/mL; in assay [14] it was 4 µg/mL (≈ 8.78 µM). Besides, the IC50 in assay [11] (read-out: IC50) stood at 1 µM; in [16], 8 µM; in assay [17], 0.03 µM. The Ratio IC50 in assay [12] is 33. For the same compound, the Ratio in [15] was over 16.

Regarding `COc1ccc2ncc(F)c(CC[C@@]3(O)CO[C@@H]4[C@@H](NCc5ccc(C)cc5)CO[C@@H]43)c2n1`, the MIC was found to be 1 µg/mL (≈ 2.21 µM) in assay [1]; 2 µg/mL (≈ 4.41 µM) in [2]; 2 µg/mL (≈ 4.41 µM) in assay [3]; 2 µg/mL (≈ 4.41 µM) in assay [13]; 16 µg/mL (≈ 35.3 µM) in assay [14]. Also, the IC50 in [11] (read-out: IC50) was determined as 7.5 µM; in [17], 0.18 µM. The Ratio IC50 in [12] turned out to be 42. For the same compound, the Ratio in assay [15] came out at 8.

`COc1ccc2ncc(F)c(CC[C@]3(O)CC[C@H](NCc4ccc(Cl)c(Cl)c4)CC3)c2n1` gave an IC50 in [16] of 3.8 µM.

Regarding `COc1ccc2ncc(F)c(CC[C@@]3(O)CO[C@@H]4[C@@H](NCc5ccc6c(c5)OCCO6)CO[C@@H]43)c2n1`, the MIC worked out at 0.5 µg/mL (≈ 1 µM) in assay [1]; 1 µg/mL (≈ 2.01 µM) in assay [2]; 1 µg/mL (≈ 2.01 µM) in assay [3]; 1 µg/mL (≈ 2.01 µM) in assay [13]; 4 µg/mL (≈ 8.04 µM) in assay [14]. Moreover, the figures for the IC50 in assay [11] (read-out: IC50), in assay [16] and in [17] were 2.6 µM, 20 µM and 0.2 µM, respectively. Also, the Ratio IC50 in assay [12] was found to be 13. Further, in assay [15], the Ratio is 4.

The compound `COc1ccc2ncc(F)c(CC[C@H]3OC[C@H](NCc4ccc(Cl)c(Cl)c4)CO3)c2n1` registered an IC50 in [16] of 7.9 µM.

Regarding `COc1ccc2ncc(F)c(CC[C@H]3OC[C@H](NCc4cc5c(cn4)OCCO5)CO3)c2n1`, in [16], 15 µM corresponded to half-maximal inhibition (IC50).

For `COc1ccc2ncc(F)c(CC[C@]3(O)CC[C@@H](NCc4ccc5c(c4)OCCO5)CC3)c2n1`, in assay [16], 2.2 µM corresponded to half-maximal inhibition (IC50).

Consider `COc1ccc2ncc(F)c(CC[C@]3(O)CC[C@H](NCc4ccc5c(c4)OCCO5)CC3)c2n1`, for which the IC50 in [16] was 2.3 µM.

On to `COc1ccc2ncc(F)c(CC[C@@]3(O)CO[C@@H]4[C@@H](NCc5ccc(Cl)c(Cl)c5)CO[C@@H]43)c2n1`, for which the MIC in assay [1] is at most 0.25 µg/mL; in [2], 0.5 µg/mL (≈ 0.984 µM); in assay [3], 0.5 µg/mL (≈ 0.984 µM); in assay [13], 0.25 µg/mL (≈ 0.492 µM); in assay [14], 4 µg/mL (≈ 7.87 µM). For the same compound, the IC50 in assay [11] (read-out: IC50) came out at 2.9 µM; in [17], 0.2 µM.

Consider `COc1ccc2nccc(CC[C@@]3(O)CO[C@@H]4[C@@H](NCc5ccc(C)cc5)CO[C@@H]43)c2c1`, for which the MIC in [1], in assay [2] and in assay [3] was over 8 µg/mL in each case.

With `COc1ccc2ncc(F)c(CC[C@@]3(O)CO[C@@H]4[C@@H](NCc5ccc6c(n5)NC(=O)CO6)CO[C@@H]43)c2n1`, the MIC in assay [1] was determined as 2 µg/mL (≈ 3.91 µM); in assay [2] it was 1 µg/mL (≈ 1.95 µM); in assay [3] it was 2 µg/mL (≈ 3.91 µM); in [13], 1 µg/mL (≈ 1.95 µM); in [14], 8 µg/mL (≈ 15.6 µM). Further, the IC50 result in assay [11] is “Not Active”; in [16] it was 12 µM; in assay [17], 0.54 µM. Besides, the Ratio in assay [15] was 8.

Turning to `COc1ccc2nccc(CC[C@@]3(O)CO[C@@H]4[C@@H](NCc5ccc6c(c5)OCCO6)CO[C@@H]43)c2c1`, the MIC in assay [1], in assay [2] and in assay [3] was 16 µg/mL (≈ 33.4 µM) throughout.

Take `COc1ccc2nccc(CC[C@@]3(O)CO[C@@H]4[C@@H](NCc5ccccc5)CO[C@@H]43)c2c1`: the MIC in [1], in assay [2] and in assay [3] was over 8 µg/mL in each case.

For orientation: MIC means the least concentration at which growth counts as inhibited. In general, IC50 refers to the concentration that gives 50% inhibition.
